Test results reported in ChEMBL document CHEMBL2040808, “Design, synthesis, and in vitro activity of novel 2'-O-substituted 15-membered azalides” (J Med Chem, 2012).
pIC50: −log10 of the molar value. Values after ≈ are worked out from the molar mass of the structure shown.

Columns and labels:
[1] = Aqueous solubility of the compound at pH 4; format: physicochemical
[2] = tested on: Staphylococcus aureus; experiment: Antibacterial activity against Staphylococcus aureus ATCC 13709 by broth microdilution method; format: functional
Procedure, shortened: (§1)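 Standard broth microdilution MIC against macrolide-sensitive strains. For streptococci, 5% horse serum replaced lysed horse blood in the broth, and inocula were grown on Columbia agar with 5% sheep blood. S. aureus was grown on Mueller–Hinton agar.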

[3] = Selectivity ratio of IC50 for human HepG2 cells to IC50 for chloroquine-sensitive Plasmodium falciparum 3D7A; format: ADME, cell-based; details: HepG2 cells versus Plasmodium falciparum 3D7A, read-out: Ratio IC50
Procedure, shortened: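 Selectivity is the HepG2 IC50 divided by the P. falciparum IC50. For HepG2, 50000 cells per well in RPMI 1640 with 10% FBS were exposed to 1:2 serial dilutions for 24 h at 37 °C, 5% CO2. MTS was added for 2 h and absorbance read at 490 nm. Parasite IC50 came from the 48 h [3H]hypoxanthine assay.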

[4] = tested on: Plasmodium falciparum; experiment: Ratio of IC50 for azithromycin to compound IC50 for chloroquine-resistant Plasmodium falciparum W2 infected in type A rhesus-positive human erythrocytes assessed as [3H]hypoxanthine incorporation after 48 hrs by scintillation counting; format: functional
[5] = Selectivity ratio of IC50 for human HepG2 cells to IC50 for chloroquine-sensitive Plasmodium falciparum 3D7A; details: HepG2 cells versus Plasmodium falciparum 3D7A
[6] = tested on: Plasmodium falciparum; experiment: Antimalarial activity against chloroquine-sensitive Plasmodium falciparum 3D7A infected in type A rhesus-positive human erythrocytes assessed as [3H]hypoxanthine incorporation after 48 hrs by scintillation counting; format: functional, organism-based
Procedure, shortened: (§2)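 Modified semiautomated microdilution: compounds dissolved in DMSO, diluted in RPMI 1640 with 10% v/v human plasma, serial 1:2 dilutions in triplicate. Infected erythrocytes at 3% hematocrit, 0.25−0.55% parasitemia. [3H]hypoxanthine at 12.5−16 μCi/mL final. Incubated 48 h, 37 °C, in 5% O2/3% CO2/92% N2. Harvested on fiberglass strips, scintillation counted. IC50 by nonlinear regression of concentration−response curves.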

[7] = tested on: Plasmodium falciparum; experiment: Ratio of IC50 for azithromycin to compound IC50 for chloroquine-sensitive Plasmodium falciparum 3D7A infected in type A rhesus-positive human erythrocytes assessed as [3H]hypoxanthine incorporation after 48 hrs by scintillation counting; format: functional
[8] = tested on: Streptococcus pyogenes; experiment: Antibacterial activity against Streptococcus pyogenes isolate 3565 by broth microdilution method; format: functional; procedure, shortened: as §1
[9] = tested on: Plasmodium falciparum; experiment: Antimalarial activity against chloroquine-resistant Plasmodium falciparum W2 infected in type A rhesus-positive human erythrocytes assessed as [3H]hypoxanthine incorporation after 48 hrs by scintillation counting; format: functional, organism-based; procedure, shortened: as §2
[10] = tested on: HepG2; experiment: Cytotoxicity against human HepG2 cells after 24 hrs by MTS assay; format: cell-based; details: HepG2, 24 h
Procedure, shortened: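 Hep G2 cells were kept in RPMI 1640 with 10% FBS at 37 °C and 5% CO2. Wells held 50000 cells and received 1:2 serial dilutions of compound (DMSO stock diluted in medium) for 24 h. MTS reagent was then added for 2 h, absorbance was read at 490 nm, and IC50 was taken from response curves.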

[11] = tested on: Streptococcus pneumoniae; experiment: Antibacterial activity against Streptococcus pneumoniae isolate SP030 by broth microdilution method; format: functional; procedure, shortened: as §1

| Structure (SMILES) | solubility [1] [µg/mL] | MIC [2] [µg/mL] | selectivity ratio [3] | Ratio IC50 [4] | selectivity ratio [5] | pIC50 [6] | Ratio IC50 [7] | MIC [8] [µg/mL] | pIC50 [9] | pIC50 [10] | MIC [11] [µg/mL] |
| --- | --- | --- | --- | --- | --- | --- | --- | --- | --- | --- | --- |
| CC[C@H]1OC(=O)[C@H](C)[C@@H](O[C@H]2C[C@@](C)(OC)[C@@H](O)[C@H](C)O2)[C@H](C)[C@@H](O[C@@H]2O[C@H](C)C[C@H](N(C)C)[C@H]2OCCCNC(=O)CNc2ccnc3cc(Cl)ccc23)[C@](C)(O)C[C@@H](C)CN(C)[C@H](C)[C@@H](O)[C@]1(C)O | > 10000 | > 64 | 132 | 3 | 132 | 7.85 | 3 | > 64 | 8.05 | 4.55 | > 64 |
| CC[C@H]1OC(=O)[C@H](C)[C@@H](O[C@H]2C[C@@](C)(OC)[C@@H](O)[C@H](C)O2)[C@H](C)[C@@H](O[C@@H]2O[C@H](C)C[C@H](N(C)C)[C@H]2OCCCNC(=O)CNc2ccnc3ccccc23)[C@](C)(O)C[C@@H](C)CN(C)[C@H](C)[C@@H](O)[C@]1(C)O | > 10000 | > 64 | 132 | 3 | 132 | 6.92 | 3 | > 64 | 7.17 | < 4.00 | > 64 |
| CC[C@H]1OC(=O)[C@H](C)[C@@H](O)[C@H](C)[C@@H](O[C@@H]2O[C@H](C)C[C@H](N(C)C)[C@H]2OCCCNC(=O)CNc2ccnc3cc(Cl)ccc23)[C@](C)(O)C[C@@H](C)CN(C)[C@H](C)[C@@H](O)[C@]1(C)O | > 10000 | > 64 | 132 | 3 | 132 | 6.86 | 3 | > 64 | 7.08 | < 4.00 | > 64 |
| CC[C@H]1OC(=O)[C@H](C)[C@@H](O)[C@H](C)[C@@H](O[C@@H]2O[C@H](C)C[C@H](N(C)C)[C@H]2OCCCNC(=O)CNc2ccnc3ccccc23)[C@](C)(O)C[C@@H](C)CN(C)[C@H](C)[C@@H](O)[C@]1(C)O | > 10000 |  | 132 | 3 | 132 | 5.78 | 3 |  | 6.09 |  |  |
| CC[C@H]1OC(=O)[C@H](C)[C@@H](O[C@H]2C[C@@](C)(OC)[C@@H](O)[C@H](C)O2)[C@H](C)[C@@H](O[C@@H]2O[C@H](C)C[C@H](N(C)C)[C@H]2OCCCNC(=O)CCCNc2ccnc3cc(Cl)ccc23)[C@](C)(O)C[C@@H](C)CN(C)[C@H](C)[C@@H](O)[C@]1(C)O | > 10000 | > 64 | 132 | 3 | 132 | 7.54 | 3 | > 64 | 7.72 | 4.30 | > 64 |
| CC[C@H]1OC(=O)[C@H](C)[C@@H](O[C@H]2C[C@@](C)(OC)[C@@H](O)[C@H](C)O2)[C@H](C)[C@@H](O[C@@H]2O[C@H](C)C[C@H](N(C)C)[C@H]2OCCCNC(=O)CCCNc2ccnc3ccccc23)[C@](C)(O)C[C@@H](C)CN(C)[C@H](C)[C@@H](O)[C@]1(C)O | > 10000 | > 64 | 132 | 3 | 132 | 6.66 | 3 | > 64 | 6.87 | < 4.00 | > 64 |
| CC[C@H]1OC(=O)[C@H](C)[C@@H](O)[C@H](C)[C@@H](O[C@@H]2O[C@H](C)C[C@H](N(C)C)[C@H]2OCCCNC(=O)CCCNc2ccnc3cc(Cl)ccc23)[C@](C)(O)C[C@@H](C)CN(C)[C@H](C)[C@@H](O)[C@]1(C)O | > 10000 | > 64 | 132 | 3 | 132 | 6.40 | 3 | > 64 | 6.65 | 4.12 | > 64 |
| CC[C@H]1OC(=O)[C@H](C)[C@@H](O[C@H]2C[C@@](C)(OC)[C@@H](O)[C@H](C)O2)[C@H](C)[C@@H](O[C@@H]2O[C@H](C)C[C@H](N(C)C)[C@H]2OCCCNc2ccnc3cc(Cl)ccc23)[C@](C)(O)C[C@@H](C)CN(C)[C@H](C)[C@@H](O)[C@]1(C)O | > 10000 | > 64 | 132 | 3 | 132 | 7.68 | 3 | 64 (≈ 66.1 µM) | 8.00 | 4.35 | 64 (≈ 66.1 µM) |
| CC[C@H]1OC(=O)[C@H](C)[C@@H](O[C@H]2C[C@@](C)(OC)[C@@H](O)[C@H](C)O2)[C@H](C)[C@@H](O[C@@H]2O[C@H](C)C[C@H](N(C)C)[C@H]2OCCCNc2ccnc3ccccc23)[C@](C)(O)C[C@@H](C)CN(C)[C@H](C)[C@@H](O)[C@]1(C)O | > 10000 | 16 (≈ 17.1 µM) | 132 | 3 | 132 | 7.19 | 3 | 32 (≈ 34.3 µM) | 7.46 | 4.10 | 32 (≈ 34.3 µM) |
| CC[C@H]1OC(=O)[C@H](C)[C@@H](O)[C@H](C)[C@@H](O[C@@H]2O[C@H](C)C[C@H](N(C)C)[C@H]2OCCCNc2ccnc3cc(Cl)ccc23)[C@](C)(O)C[C@@H](C)CN(C)[C@H](C)[C@@H](O)[C@]1(C)O | > 10000 | > 64 | 132 | 3 | 132 | 7.43 | 3 | > 64 | 7.60 | 4.08 | > 64 |
| CC[C@H]1OC(=O)[C@H](C)[C@@H](O)[C@H](C)[C@@H](O[C@@H]2O[C@H](C)C[C@H](N(C)C)[C@H]2OCCCN(C)Cc2cnc3ccccc3c2)[C@](C)(O)C[C@@H](C)CN(C)[C@H](C)[C@@H](O)[C@]1(C)O | > 10000 | > 64 |  | 3 |  | 5.89 | 3 | > 64 | 6.51 | < 4.00 | > 64 |
| CC[C@H]1OC(=O)[C@H](C)[C@@H](O)[C@H](C)[C@@H](O[C@@H]2O[C@H](C)C[C@H](N(C)C)[C@H]2OCCCNCc2cnc3ccccc3c2)[C@](C)(O)C[C@@H](C)CN(C)[C@H](C)[C@@H](O)[C@]1(C)O | > 10000 | > 64 |  | 3 |  | 5.86 | 3 | > 64 | 6.54 | < 4.00 | > 64 |
| CC[C@H]1OC(=O)[C@H](C)[C@@H](O[C@H]2C[C@@](C)(OC)[C@@H](O)[C@H](C)O2)[C@H](C)[C@@H](O[C@@H]2O[C@H](C)C[C@H](N(C)C)[C@H]2O)[C@](C)(O)C[C@@H](C)CN(C)[C@H](C)[C@@H](O)[C@]1(C)O [AZITHROMYCIN] |  | 0.5 (≈ 0.668 µM) | 132 |  | 132 |  |  | ≤ 0.125 |  |  | ≤ 0.125 |
| CCN(CC)CCCC(C)Nc1ccnc2cc(Cl)ccc12 (configuration not stated) [CHLOROQUINE] |  | > 64 |  |  |  |  |  | > 64 |  |  | > 64 |
